Experimental data of several laboratories.
Compare with care: the assays were run in different laboratories.
Target: Serine/threonine-protein kinase Nek4 (NEK4, Homo sapiens, UniProt P51957)

| Structure (SMILES) | read-out | method | tested at | remaining binding |
| --- | --- | --- | --- | --- |
| CN(CCCC(F)(F)F)c1nccc(-c2cnn3ncccc23)n1 | binding |  | 1 µM | 92% |
| FC(F)(F)Oc1cccc(-c2cnc3ccc(-c4ccncc4)nn23)c1 | cell-free assay | competition with immobilised ligand | 5 µM | 94% |
| COc1ccnn2ncc(-c3ccnc(N(C)C)n3)c12 | binding |  | 1 µM | 86% |
| O=C(c1ccc(Nc2ncc(Cl)c(-c3ccc(Cl)s3)n2)cc1)N1CCC(N2CCCC2)CC1 | binding | competition with immobilised ligand | 1 µM | 30% |
| c1cncc(-c2cccc(Nc3nccc(NC4CCCCC4)n3)c2)c1 | binding | competition with immobilised ligand | 10 µM | 100% |
| CC1=C(C#N)C(c2ccc3c(c2)c(NC(=O)c2ccccc2C)nn3C)C(C#N)=C(C)N1 | cell-free assay | competition with immobilised ligand | 1 µM | 100% |
| N[C@@H]1CCN(c2nccc(-c3cnn4ncccc34)n2)C1 | binding |  | 1 µM | 100% |
| CC(=O)C1=C(C)N(c2cccc(C(F)(F)F)c2)C(=O)N[C@@H]1c1ccc(C#N)nc1 | cell-free assay | competition with immobilised ligand | 1 µM | 93.9% |
| CNC(=O)[C@@H]1CC[C@@H](n2c(-c3ccc4cnccc4c3)nc3ccc(C(=O)NCc4cccc(C(N)=O)c4)cc32)C1 | binding | competition with immobilised ligand | 1 µM | 100% |
| CN(c1nccc(-c2cnn3ncccc23)n1)C1CC1 | binding |  | 1 µM | 100% |
| CN(c1ccnc(CNc2nc(Nc3ccc4c(c3)CC(=O)N4)ncc2C(F)(F)F)n1)S(C)(=O)=O | cell-free assay | competition with immobilised ligand | 1 µM | 84% |
| O=C(NCCCN1CCOCC1)c1ccc(Nc2ncc(Cl)c(-c3ccc(Cl)s3)n2)cc1 | binding | competition with immobilised ligand | 1 µM | 40% |
| C[C@@H](c1ccc(-n2cnc3c(N)ncnc32)cc1)N1CCc2nn(C)c(Cc3ccccc3)c2C1=O | binding | competition with immobilised ligand | 0.1 µM | 82% |
| C[C@@H]1CCN(c2nccc(-c3cnn4ncccc34)n2)C1 | binding |  | 1 µM | 83% |
| Cn1nc(C(F)(F)F)cc1-c1cnc(N2CCc3cc(S(=O)(=O)Nc4c(F)cc(Cl)cc4F)cc(N4CCCC4=O)c32)nc1 | cell-free assay | competition with immobilised ligand | 1 µM | 72% |
| O=C(NCC1CCOCC1)c1n[nH]cc1NC(=O)c1c(F)cccc1F | binding | competition with immobilised ligand | 1 µM | 78% |
| CCC(=O)N[C@H]1CC[C@@H](C(=O)N(C)c2ccc(-c3nc4ccccc4o3)cc2)C1 | cell-free assay | competition with immobilised ligand | 1 µM | 99% |
| Cc1cnc(Nc2ccc(C(=O)N3CCC(N4CCCC4)CC3)cc2)nc1-c1cc2ccccc2s1 | binding | competition with immobilised ligand | 1 µM | 59% |
| FC(F)(F)c1ccc2c(c1)nc(-c1cccnc1)n2C1CC1 | cell-free assay | competition with immobilised ligand | 1 µM | 100% |
| Nc1ncc2c(n1)-c1c([nH]c3ccc(C#CC4CC4)cc13)CCCC2 | binding | competition with immobilised ligand | 1 µM | 84% |
